Data reported in ChEMBL document CHEMBL5724801, “EUbOPEN Chemogenomics Library - Multiplex” (2024).
Where “and” joins values, the source holds several entries; their conditions need not be identical. Identical values can stand only once.

Tested on: Fibroblast
Experiment: Multiplex assay against human fibroblast
Type: toxicity, cell-based
Outline: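 Four dyes were applied at seeding to live cells: Hoechst33342, BioTracker Green Microtubule Cytoskeleton Dye, MitoTracker Red and Annexin V Alexa Fluor 680. Imaging after compound addition used a CQ1 microscope at 37°C and 5% CO2. CellPathfinder machine-learning gating then sorted cells into Hoechst high-intensity objects or normal cells, normal cells into healthy, pyknosed or fragmented nuclei, and pyknosed cells into mitotic or apoptotic, with tubulin, mitochondrial-mass and membrane-permeability phenotypes given as per cents of healthy-nucleus cells.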

[1] = 12 h, 1 µM, compound concentration 1 uM
[2] = 12 h, 10 µM, compound concentration 10 uM
[3] = 24 h, 1 µM, compound concentration 1 uM
[4] = 24 h, 10 µM, compound concentration 10 uM
[5] = 48 h, 1 µM, compound concentration 1 uM
[6] = 48 h, 10 µM, compound concentration 10 uM

## CC(C)(O)c1cnc(N2C[C@@]3(CCC[C@](C)(Cn4cnc5ccc(C#N)cc54)C3)OC2=O)cn1 [GSK2798745]
[1]
  Population Apoptotic (%): 7.14% and 16.22%
  Population Fragmented Nuclei (%): 12.71% and 8%
  Population Healthy Nuclei (%): 63.56% and 75.56%
  Population Hoechst High Intensity Objects (%): 0%
  Population Membrane Permeable-Phenotype (%): 4% and 4.12%
  Population Mitochondria Different-Phenotype (%): 13.33% and 10.59%
  Population Mitotic Cells (%): 92.86% and 83.78%
  Population Normal (%): 100%
  Population Pyknosed Nuclei (%): 23.73% and 16.44%
  Population Tubulin-Different-Phenotype (%): 16% and 20%
  Total Cell Count: 118 and 225
[2]
  Population Apoptotic (%): 11.76% and 21.62%
  Population Fragmented Nuclei (%): 16.26% and 5.53%
  Population Healthy Nuclei (%): 50.25% and 77.42%
  Population Hoechst High Intensity Objects (%): 0%
  Population Membrane Permeable-Phenotype (%): 14.71% and 12.5%
  Population Mitochondria Different-Phenotype (%): 18.63% and 22.62%
  Population Mitotic Cells (%): 88.24% and 78.38%
  Population Normal (%): 100%
  Population Pyknosed Nuclei (%): 33.5% and 17.05%
  Population Tubulin-Different-Phenotype (%): 52.94% and 55.95%
  Total Cell Count: 203 and 217
[3]
  Population Apoptotic (%): 9.09% and 21.05%
  Population Fragmented Nuclei (%): 14.29% and 4.76%
  Population Healthy Nuclei (%): 65.22% and 87.01%
  Population Hoechst High Intensity Objects (%): 0%
  Population Membrane Permeable-Phenotype (%): 1.9% and 5.97%
  Population Mitochondria Different-Phenotype (%): 4.76% and 5.97%
  Population Mitotic Cells (%): 90.91% and 78.95%
  Population Normal (%): 100%
  Population Pyknosed Nuclei (%): 20.5% and 8.23%
  Population Tubulin-Different-Phenotype (%): 16.19% and 21.89%
  Total Cell Count: 161 and 231
[4]
  Population Apoptotic (%): 11.11% and 25.81%
  Population Fragmented Nuclei (%): 15.38% and 6.88%
  Population Healthy Nuclei (%): 68.33% and 78.9%
  Population Hoechst High Intensity Objects (%): 0%
  Population Membrane Permeable-Phenotype (%): 9.93% and 5.81%
  Population Mitochondria Different-Phenotype (%): 12.58% and 22.09%
  Population Mitotic Cells (%): 88.89% and 74.19%
  Population Normal (%): 100%
  Population Pyknosed Nuclei (%): 16.29% and 14.22%
  Population Tubulin-Different-Phenotype (%): 52.32% and 62.21%
  Total Cell Count: 221 and 218
[5]
  Population Fragmented Nuclei (%): 10.86% and 4.58%
  Population Healthy Nuclei (%): 82.29% and 90.83%
  Population Hoechst High Intensity Objects (%): 0%
  Population Membrane Permeable-Phenotype (%): 0% and 4.13%
  Population Mitotic Cells (%): 91.67% and 63.64%
  Population Normal (%): 100%
  Population Pyknosed Nuclei (%): 6.86% and 4.58%
  Population Tubulin-Different-Phenotype (%): 12.5% and 17.89%
  Total Cell Count: 175 and 240
[6]
  Population Apoptotic (%): 14.29% and 42.11%
  Population Fragmented Nuclei (%): 11.06% and 7.96%
  Population Healthy Nuclei (%): 78.85% and 83.63%
  Population Hoechst High Intensity Objects (%): 0%
  Population Membrane Permeable-Phenotype (%): 4.27% and 11.64%
  Population Mitochondria Different-Phenotype (%): 21.95% and 10.05%
  Population Mitotic Cells (%): 85.71% and 57.89%
  Population Normal (%): 100%
  Population Pyknosed Nuclei (%): 10.1% and 8.41%
  Population Tubulin-Different-Phenotype (%): 44.51% and 59.79%
  Total Cell Count: 208 and 226

## CN(C)Cc1cccc(NC(=C2C(=O)Nc3cc(C(=O)N(C)C)ccc32)c2ccccc2)c1
[1]
  Population Fragmented Nuclei (%): 12.28% and 5.26%
  Population Healthy Nuclei (%): 63.16% and 78.47%
  Population Hoechst High Intensity Objects (%): 0%
  Population Membrane Permeable-Phenotype (%): 4.17% and 9.15%
  Population Mitochondria Different-Phenotype (%): 12.5% and 7.93%
  Population Mitotic Cells (%): 91.07% and 67.65%
  Population Normal (%): 100%
  Population Pyknosed Nuclei (%): 24.56% and 16.27%
  Population Tubulin-Different-Phenotype (%): 20.14% and 25%
  Total Cell Count: 228 and 209
[2]
  Population Apoptotic (%): 15.09% and 31.43%
  Population Fragmented Nuclei (%): 12.72% and 8.65%
  Population Healthy Nuclei (%): 64.04% and 80.13%
  Population Hoechst High Intensity Objects (%): 0%
  Population Membrane Permeable-Phenotype (%): 8.22% and 6.4%
  Population Mitochondria Different-Phenotype (%): 23.97% and 16.8%
  Population Mitotic Cells (%): 84.91% and 68.57%
  Population Normal (%): 100%
  Population Pyknosed Nuclei (%): 23.25% and 11.22%
  Population Tubulin-Different-Phenotype (%): 54.79% and 75.6%
  Total Cell Count: 228 and 312
[3]
  Population Fragmented Nuclei (%): 10.42% and 4.72%
  Population Healthy Nuclei (%): 77.5% and 83.96%
  Population Hoechst High Intensity Objects (%): 0%
  Population Membrane Permeable-Phenotype (%): 1.08% and 2.81%
  Population Mitochondria Different-Phenotype (%): 4.84% and 10.11%
  Population Mitotic Cells (%): 93.1% and 75%
  Population Normal (%): 100%
  Population Pyknosed Nuclei (%): 12.08% and 11.32%
  Population Tubulin-Different-Phenotype (%): 11.29% and 23.03%
  Total Cell Count: 240 and 212
[4]
  Population Apoptotic (%): 13.33% and 25%
  Population Healthy Nuclei (%): 66.94% and 85.67%
  Population Hoechst High Intensity Objects (%): 0%
  Population Membrane Permeable-Phenotype (%): 8.43% and 2.18%
  Population Mitochondria Different-Phenotype (%): 24.7% and 21.82%
  Population Mitotic Cells (%): 86.67% and 75%
  Population Normal (%): 100%
  Population Pyknosed Nuclei (%): 18.15% and 9.97%
  Population Tubulin-Different-Phenotype (%): 63.25% and 79.64%
  Total Cell Count: 248 and 321
[5]
  Population Apoptotic (%): 26.67% and 31.25%
  Population Fragmented Nuclei (%): 11.31% and 7.86%
  Population Healthy Nuclei (%): 83.21% and 85.15%
  Population Hoechst High Intensity Objects (%): 0%
  Population Membrane Permeable-Phenotype (%): 0.88% and 7.18%
  Population Mitotic Cells (%): 73.33% and 68.75%
  Population Normal (%): 100%
  Population Pyknosed Nuclei (%): 5.47% and 6.99%
  Population Tubulin-Different-Phenotype (%): 7.46% and 16.92%
  Total Cell Count: 274 and 229
[6]
  Population Apoptotic (%): 33.33% and 64.71%
  Population Fragmented Nuclei (%): 14.48% and 6.69%
  Population Healthy Nuclei (%): 77.44% and 87.9%
  Population Hoechst High Intensity Objects (%): 0%
  Population Membrane Permeable-Phenotype (%): 1.3% and 2.9%
  Population Mitochondria Different-Phenotype (%): 11.3% and 9.42%
  Population Mitotic Cells (%): 66.67% and 35.29%
  Population Normal (%): 100%
  Population Pyknosed Nuclei (%): 8.08% and 5.41%
  Population Tubulin-Different-Phenotype (%): 43.48% and 85.14%
  Total Cell Count: 297 and 314
